Laboratory results: the EternaBench riboswitch data

Test system: MS2 coat protein
Experiment: apparent Kd, MS2 coat protein; higher = weaker binding; RNA-MaP array; FMN 200 µM where present
Procedure, shortened: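 On Illumina sequencing-chip clusters, designs were transcribed by stalled E. coli RNA polymerase and titrated with SNAP-549-labelled MS2 coat protein (0.7 or 1.5 nM, doubling to 3 µM), without and then with constant ligand, in 100 mM Tris-HCl pH 7.5, 80 mM KCl, 4 mM MgCl2, BSA, DTT, yeast tRNA and Tween-20. Apparent Kd is the median of filtered per-cluster curve fits to green signal normalised to red-channel RNA signal and control-cluster median Fmax.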

[1] = designed as: OFF switch for flavin mononucleotide, no ligand
[2] = ligand present: flavin mononucleotide, designed as: OFF switch for flavin mononucleotide
[3] = designed as: ON switch for flavin mononucleotide, no ligand
[4] = ligand present: flavin mononucleotide, designed as: ON switch for flavin mononucleotide

| Sequence | apparent Kd [1] [nM] | apparent Kd [2] [nM] | apparent Kd [3] [nM] | apparent Kd [4] [nM] |
| --- | --- | --- | --- | --- |
| GUCUCAGCUGAGGAUAUAUUCUCCCUUGAGGGAAUAGAAGGCAGUACAUGAGGAUCACCCAUGUGGUUCGUUUG | 122 | 327 | – | – |
| AAUUCGUGUCGAGGAUAUAUUAUAUGACAACAAACACAUACAUGAGGAUCACCCAUGUCCCAUGUAUAGAAGGCGAUGUGUGUG | – | – | 260 | 228 |
| GUUGCACAAGUUAACAUGAGGAUCACCCAUGUCAAAAGACAUGAGGAUAUGGAGCUGAAGAUUAUCCAGAAGGCAUAAUGCUAA | – | – | 460 | 158 |
| GGAAAACAUGAGGAUCACCCAUGUGAGGAUAUCGAUGUCCAAAAACCCGUGCGGGACUCGAGAAGGCACUUGGA | 43.1 | 57 | – | – |
| AAAUUGCUAGAGGAUAUCGGAUAGGAUCUAUUACGAGAAGGUUAGACAUGAGGAUCACCCAUGUUCUGUUGGGA | 42.6 | 123 | – | – |
| AAACAUGUCCGAGGAUAUCUGGAAACAUUUUCAAGAGAAGGCGGACAUGAGGAUCACCCAUGUCUCUCCUCAUCCAAUCCAAGU | 9.36 | 46.4 | – | – |
| GUGGUACAUGAGGAUCACCCAUGUUAGGAUAUCGCGUGAGGUUUUACUUCCGCACGCGCGAGAAGGGACGUCUU | 36.2 | 29.5 | – | – |
| UGGUGAAGUGUAGGAUAUGGAGGUGGGUUUUGGCCAGAAGGACAUGAGGAUCACCCAUGUGGUAGAGGGUUGGCGGUGGCCCGU | 16 | 13.7 | – | – |
| AGAUGUACAGCGAUAUGAUCGAGAGAUCAUGUCGCUGAAUUUAGAAGGACAUGAGGAUCACCCAUGUAGGAUAUGGGUGUAAUA | – | – | 80.8 | 72.8 |
| GGCGAGUAAGGAUAUUUUAACCUACAGACGAGUGAUGGUUAAGAGAAGGUACAUGAGGAUCACCCAUGUCAUCC | 16.2 | 19.8 | – | – |
| GCAGACGUGGUGAGGAUAUGCUCUACCUCGGUAGAGCAGAAGGCACAUGAGGAUCACCCAUGUGGCUCCUCAUU | 15.9 | 21 | – | – |
| AGUUAAUAUCGAGGAUAUAAGUCUAGGACAUGAGGAUCACCCAUGUAUGUCUUAGAAGGCGAUAUUAACAGCAUGUUACAUGCA | – | – | 28.3 | 6.89 |
| GUUUACGUAGAAGGAUAUACAUUUGACAUCCUGAUGCACGCAAUACUCACAUGAGGAUCACCCAUGUAGAAGGUCUGCGAAAGA | 15.5 | 24.8 | – | – |
| UCCUCACAUGAGGAUCACCCAUGUCAGGAUAUCUCACAGCUAAAGAAUAAAGGCUGCAAGAGAAGGGACACAAU | 21.6 | 48.1 | – | – |
| GGUAAAUAAAGAGUACUGUUUUGAACAUGAGGAUCACCCAUGUAGGAUAUGCGAGUUUUGAAUUUGCAGAAGGACAUUUUUAGC | 19.6 | 20.4 | – | – |
| UACCGCUCUGAAGGAUAUCCACUGGGAUGCUGGAUGUAUGAGCGUACAUGAGGAUCACCCAUGUAGGAGAAGGUCAGGCAUUCC | 5.8 | 7.84 | – | – |
| AUUUGAAUGUCAGGAUAUGGUAGAUUAUUCUUAUCAGAAGGGAUAAUUAUACUCAAGUACAUGAGGAUCACCCAUGUUAAAUCA | – | – | 12 | 12.6 |
| CUUUUGUGAGGAUAUCAGUAGUAAAAUAAUAAAUAUACUACUGAGAAGGCACAUGAGGAUCACCCAUGUUCCUC | 37.8 | 233 | – | – |
| UUGUUGUAUGAAGGAUAUACUUAACAUGAGGAUCACCCAUGUGGUGUUGUGAGUGAGUGAGUUUAGUAGAAGGUCAAUUCUUUU | 221 | 201 | – | – |
| AGGUCAACCACAGGAUAUGGCUAGCAUAGCUAGCCAGAAGGGUGGUCGUUGCCAUGUAAAUACAUGAGGAUCACCCAUGUAUCC | – | – | 190 | 49.5 |
| AUGGUUGUCGUAGGAUAUGUAGGAUAUUCCUACAUGAGGAUCACCCAUGUUCGCAUGGAAGAAGGACAGAAGGACGAUGACCAG | – | – | 1020 | 9.57 |
| AACUAGCUAGGAUAUACAUGAGGAUCACCCAUGUAAAAAAAAAAAAAAAGAUCAAAAUGUAGAAGGAGCUAGUA | 106 | 132 | – | – |
| GAAAACAGAGGAUAUACAUAAGCUAGACGAAAGUCUAGCAAACAUGAGGAUCACCCAUGUAGAAGGCUGAAGAA | 37.6 | 36.3 | – | – |
| CGGUCGAUGUAAGGAUAUCGACUGGAUAACAGUCGAGAAGGUACAUGAGGAUCACCCAUGUAAUCCUAAUAAUAAUAACGACCG | 12.6 | 18 | – | – |
| GGAUGAGCAAUAGGAUAUGCUGGUAUUGAAUGGGUAGAAGGAUUUCUAGUGGUAAAGACAUGAGGAUCACCCAUGUAGCGGCCC | – | – | 328 | 265 |
| UUCGUGCAGCUUUGCUGUACGCGUACAUGAGGAUCACCCAUGUAGGAUAUGGUACGCUUUGCGUGCUAGAAGGAUAUGGAGAGC | 15.7 | 16.3 | – | – |
| ACAUGUCGUGAGAAGGACGGCGUGCAUAGCGCCGUAGGAUAUCAAGACAUGAGGAUCACCCAUGUACGCGUGUCCCGCCGUGCU | 38.7 | 303 | – | – |
| CUUGGCUAGGAGAAGGGCUAGAGUGUGAUAUAUUUGCCCGCGAGCACAUGAGGAUCACCCAUGUAGCAGGAUAUCCAAGCCGGU | 7.4 | 17.4 | – | – |

| Sequence | apparent Kd [1] [nM] | apparent Kd [2] [nM] | apparent Kd [3] [nM] | apparent Kd [4] [nM] |
| --- | --- | --- | --- | --- |
| AGAUGGUAUAUAGGAUAUCAUGUGCAAACAUGAGGAUCACCCAUGUAGGAACGUCAGUUCAAUAAUGAGAAGGAUAUACCAUCU | – | – | 33.4 | 11.9 |
| GCGACGAAAGUCGAACGAUGUAGCAGAAGGACAUGAGGAUCACCCAUGUCAGCUGUAACAGCCAUGUAGGAUAUGCUACAUCGG | 4.09 | 5.27 | – | – |
| GGAUUACAAAUUUAUUUAAUUCACAUGAGGAUCACCCAUGUGUAGGAUAUGCUAGUUAAGUAAUAGCAGAAGGACAUGUGCCUU | 8.82 | 9.26 | – | – |
| CGUUGAUAAUAUCUUCACAUGAGGAUCACCCAUGUCGCUCGACAGGAUAUAUUUGAUUUGUUUAAGUAGAAGGGUCGCAGAUGC | – | – | 157 | 130 |
| GUCCUCAAGACAGGAUAUCCAUACAACGCGCUAGGAGAAGGGUCUACAUGAGGAUCACCCAUGUGAUUCUGAGAAUUUGGUGGG | 313 | 148 | – | – |
| AGCUACGUUUCGUAGCAGUGUCAUCGAGAAGGCUCAUAUACAUGAGGAUCACCCAUGUUAACAUGGGAGGAUAUCGAUGAUACA | – | – | 50.2 | 6.64 |
| CAUAAGAUAGGAUAUACAGGCCCGUCUUUAUAUUGAUCCCGACAUGAGGAUCACCCAUGUAGAAGGAUCAUAUG | 13.7 | 15.2 | – | – |
| CGGUUUCACAUUUUAGUGAUUUAUACAGAAGGCCAUACACAUGAGGAUCACCCAUGUCAGGAAUUGGAGGAUAUGUUAUUGACG | – | – | 6.1 | 4.4 |
| UUAUUGUAUGUAGGAUAUGCAUAUUAUUAUUAUGCAGAAGGACAUGAGGAUCACCCAUGUAUAUUAUUAUUAUAUAUUAUAUAU | 32.3 | 60.9 | – | – |
| UAUGUAUUCGUAGGAUAUCCGUUGAGACCGUGUGGAGAAGGACGAACAUGAGGAUCACCCAUGUAUCAUGGUGUAGACAAUUUU | 115 | 353 | – | – |
| CUAGUACAUGAGGAUCACCCAUGUCAGGAUAUUGGAUAUGCCUUGGAAAACAUGUUUACAAGAAGGGACUAUAG | 19.1 | 19.6 | – | – |
| ACAUGAGGAUCACCCAUGUGAUGAUCUCCCAUGUUAUAUUUCAGAAGGCUCGCGUGUUUGAUGAGAGAGGAUAUGGAAUAUACG | 325 | 272 | – | – |
| CGCGAAUUACAGAAGGGACAAGGGAUAAAACCCAGGUCUUGCAGUAGACAUGAGGAUCACCCAUGUCAGGAUAUGUAGAGAGUU | 17.2 | 95.5 | – | – |
| CGAAACUACGAGAAGGACAUGUGGUCCUUCAGUUACAUGAGGAUCACCCAUGUAGGAUAUCGUAGUUUCAGGAUCGUGAGAUCU | 38.7 | 9.81 | – | – |
| AGAAAUAAAAAUGAGGAUAUGCAAAAGAAAACAUGAGGAUCACCCAUGUAAAAGAAAAUAAAUGGGCAGAAGGCAUGAAAUAAAGA | – | – | 136 | 44.9 |
| UCCUUGUCCUGAGGAUAUCCGCGGUGACCAAAAGGAGAAGGCAGGACAUGAGGAUCACCCAUGUACCCAGAAAACGUGCAGAGU | 30.1 | 197 | – | – |
| CCUACGUGAGGAUAUGCAACUAACACGUUAGACAAAUAGUUGCAGAAGGCACAUGAGGAUCACCCAUGUGAACC | 29.8 | 34.9 | – | – |
| GGACGACACAUGAACAUGAGGAUCACCCAUGUAAAUUCUCAUGAGGAUAUGGAUCCUAAUUGGAUCCAGAAGGCGUGGUCGUCC | – | – | 961 | 507 |
| GAGAGAUAGUAGGAUAUUCUGUACGGGUGACCAGGAGAAGGACUAACAUGAGGAUCACCCAUGUGGCUGGUCAU | 15.9 | 16.2 | – | – |
| AAUUCACAUGAGGAUCACCCAUGUCAGGAUAUGGUUUCACGUGUUUCUGUGCUUGAGGCCAGAAGGGACAGCUA | 65.5 | 76.5 | – | – |
| AAUGUUUGAUUCCACUUAUACAUGAGGAUCACCCAUGUUAUCGAGGAUAUGCAUUAGAGCGUUUAGCAGAAGGCGAUGUAAUUG | 7.41 | 20.3 | – | – |
| UUUUAACAUGAGGAUCACCCAUGUGAGGAUAUCGAAAUUUAUAUUUAUAUUAAUUUUUCGAGAAGGCACAUUUU | 169 | 157 | – | – |
| AAAAAGUCAGGAUAUGCGAAGGCGUCUGAUAGACGAGGCUAGCAGAAGGGACAUGAGGAUCACCCAUGUGGAAA | 79.4 | 135 | – | – |
| UUGCUACAUGAGGAUCACCCAUGUCAGGAUAUAGUGUAUAGCGUGGAAGCUCUGUCGAUUAGAAGGGACUGUCU | 23.7 | 25.2 | – | – |
| UUUUAACAUGAGGAUCACCCAUGUGAGGAUAUCGAAAUUUAUAUUUAUAUUUAUAUUACGAGAAGGCACAUUUU | 84.9 | 102 | – | – |
| GGUUGGCGAGGAUAUACAUGAGGAUCACCCAUGUGGUCCUGUGGCUGGUCUUACCUUUGUAGAAGGCGCGGGUC | 88.4 | 93.2 | – | – |
| CUCGUGUAAGGAUAUGCGAGCCGCGGAAAUACACCGCGGAGGUAGAAGGUACAUGAGGAUCACCCAUGUAAAAC | 25.5 | 103 | – | – |
